# Measurements from different studies.
# Target: LIM domain kinase 1 (LIMK1, Homo sapiens, UniProt P53667)
Structure (SMILES),assay,conditions,remaining binding
Cc1cnn2ncc(-c3ccnc(N(C)C)n3)c2c1,binding,1 µM,100%
CCCCN(CCCC)C(=O)CN1C[C@@H](c2cc(OC)c3c(c2)OCO3)[C@H](C(=O)O)[C@H]1CC(C)(C)CCC,"cell-free assay, competition with immobilised ligand",1 µM,99%
O=C(NCCCN1CCOCC1)c1ccc(Nc2nccc(-c3cc4ccccc4s3)n2)cc1,"binding, competition with immobilised ligand",1 µM,53%
C[C@@H]1CCN(c2nccc(-c3cnn4ncccc34)n2)C1,binding,1 µM,100%
O=C(c1ccc(Nc2nccc(-c3cc4ccccc4s3)n2)cc1)N1CCC(N2CCCC2)CC1,"binding, competition with immobilised ligand",1 µM,20%
Cc1c(NC(=O)c2cc(C(N)=O)nc3cc(F)ccc23)c(C(F)(F)F)nn1Cc1ccc(C#N)cc1,"cell-free assay, competition with immobilised ligand",1 µM,78%
CCN1CCN(Cc2ccc(C(=O)Nc3ccc(C)c(Oc4ccc5c(c4)CC(=O)N5)c3)cc2C(F)(F)F)CC1,"binding, competition with immobilised ligand",1 µM,100%
N[C@H]1CCN(c2nccc(-c3cnn4ncccc34)n2)C1,binding,1 µM,81%
FC(F)(F)Oc1cccc(-c2cnc3ccc(-c4ccncc4)nn23)c1,"cell-free assay, competition with immobilised ligand",5 µM,81%
CNCc1ccccc1-c1csc([C@@H](C)Nc2nc(C)nc3cc(OC)c(OC)cc23)c1,"cell-free assay, competition with immobilised ligand",1 µM,99%
CNC(=O)[C@@H]1CC[C@@H](n2c(-c3ccc4cnccc4c3)nc3ccc(C(=O)NCc4cccc(C(N)=O)c4)cc32)C1,"binding, competition with immobilised ligand",1 µM,100%
F[C@@H]1CCN(c2nccc(-c3cnn4ncccc34)n2)C1,binding,1 µM,89%
O=C(NCC1CCOCC1)c1n[nH]cc1NC(=O)c1c(F)cccc1F,"binding, competition with immobilised ligand",1 µM,100%
CS(=O)(=O)N1CCCC(NC(=O)[C@H](CCC2CCCCC2)NC(=O)c2ccc(CNC(=O)c3cnc4ccccn34)cc2)C1 (stereo partly drawn),"cell-free assay, competition with immobilised ligand",0.1 µM,75%
CC1CCCN1c1nccc(-c2cnn3ncccc23)n1 (stereo not drawn),binding,1 µM,100%
CCC(=O)N[C@H]1CC[C@@H](C(=O)N(C)c2ccc(-c3nc4ccccc4o3)cc2)C1,"cell-free assay, competition with immobilised ligand",1 µM,86%
O=C(c1ccc(Nc2ncc(Cl)c(-c3cc4ccccc4s3)n2)cc1)N1CCC(N2CCCC2)CC1,"binding, competition with immobilised ligand",1 µM,53%
COc1cnc(Nc2cccc(S(N)(=O)=O)c2)nc1N1CCN(c2ccccc2)CC1,"binding, competition with immobilised ligand",1 µM,100%
C[C@@H](c1ccc(-n2cnc3c(N)ncnc32)cc1)N1CCc2nn(C)c(Cc3ccccc3)c2C1=O,"binding, competition with immobilised ligand",0.1 µM,65%
CN(CCCC(F)(F)F)c1nccc(-c2cnn3ncccc23)n1,binding,1 µM,86%
CCC(=N\O)/C(C)=C/c1ccc(F)cc1,"cell-free assay, competition with immobilised ligand",1 µM,78%
